Results: ChEMBL document CHEMBL3745653, “Honokiol for the Treatment of Neonatal Pain and Prevention of Consequent Neurobehavioral Disorders” (J Nat Prod, 2015)
Active and inactive are the calls of the source.

How the values were obtained:
[1] = test system: Rattus norvegicus; experiment: Toxicity in formalin-induced Wistar rat pups pain model assessed as change in exploratory behavior by measuring distance travelled at 10 mg/kg, ip administered 1 hr […] prior to formalin challenge measured for 5 mins on postnatal day 21 by open field test; type: organism-based; conditions: in vivo
Method in brief: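 Open-field test at P21 during the dark cycle, 1 h after ip honokiol or corn oil. Rats explored a 50 × 50 × 50 cm box for 5 min under video tracking, and total distance travelled was calculated. n = 3 or 4 per group.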

[2] = test system: Rattus norvegicus; experiment: Antinociceptive activity in formalin-induced Wistar rat pups pain model assessed as upregulation of substance P receptor expression in alveus at 10 mg/kg, ip administered 1 hr on postnatal day 7 prior to formalin challenge measured on postnatal day 21 by immunohistochemical staining assay relative to control; type: functional, organism-based
Method in brief: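 Substance P receptor immunostaining at P21, 14 days after the 3-day formalin or saline protocol with ip honokiol or corn oil. Sections fixed in formalin then cold methanol, 0.2% Triton under 3 min, 1% fish gel block 1 h, primary antibody 24 h, then secondary. Positive cells counted in the hippocampal alveus, mean ± SEM.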

[3] = test system: Rattus norvegicus; experiment: Antinociceptive activity in formalin-induced Wistar rat pups pain model assessed as downregulation of c-Fos expression in thalamus at 10 mg/kg, ip administered on postnatal day 7 measured after 3 days post formalin challenge by immunohistochemical staining assay relative to control; type: functional, organism-based
Method in brief: (§1)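 c-Fos immunohistochemistry on brain sections from P7 rats after the 3-day formalin or control protocol. Sections fixed in formalin, treated with 0.3% H2O2, blocked in 1% fish gel, then anti-c-Fos 1:500 for 24 h and biotinylated IgG. Six 20 μm sections ≥90 μm apart per animal, each with six random 20× fields counted. n = 6−8 per group.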

[4] = test system: Rattus norvegicus; experiment: Antinociceptive activity in formalin-induced Wistar rat pups pain model assessed as decrease in recuperation time at 10 mg/kg, ip administered 1 hr on postnatal day 7 prior to formalin challenge; type: functional
Method in brief: (§2)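 Honokiol in corn oil (vehicle alone as control) given ip 1 h before intraplantar sc injection of 5% formalin (10 μL) or saline into the left forepaw. Recuperation behaviours (paw licking, lifting, flinching, rolling) scored for 60 s at 5 min intervals over 60 min. Phase I at 5 min, phase II tonic period 5−60 min. Blinded observers, n = 8 per group, mean ± SEM.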

[5] = test system: Rattus norvegicus; experiment: Antinociceptive activity in Wistar rat pups assessed as rolling at 10 mg/kg, ip administered 1 hr on postnatal day 7 prior to formalin challenge measured for 60 secs at 5 mins interval for 60 mins; type: functional, organism-based; method in brief: as §2
[6] = test system: Rattus norvegicus; experiment: Antinociceptive activity in Wistar rat pups assessed as flinching at 10 mg/kg, ip administered 1 hr on postnatal day 7 prior to formalin challenge measured for 60 secs at 5 mins interval for 60 mins; type: functional, organism-based; method in brief: as §2
[7] = test system: Rattus norvegicus; experiment: Antinociceptive activity in formalin-induced Wistar rat pups pain model assessed as increased in discrimination ratio at 10 mg/kg, ip administered 1 hr on postnatal day 7 prior to formalin challenge measured on postnatal day 21 by novel object recognition test
[8] = test system: Rattus norvegicus; experiment: Antinociceptive activity in Wistar rat pups assessed as paw-lifting at 10 mg/kg, ip administered 1 hr on postnatal day 7 prior to formalin challenge measured for 60 secs at 5 mins interval for 60 mins; type: functional, organism-based; method in brief: as §2
[9] = test system: Rattus norvegicus; experiment: Antinociceptive activity in formalin-induced Wistar rat pups pain model assessed as decrease in thermal hyperalgesia at 10 mg/kg, ip administered daily from postnatal day 4 to day 6 prior to formalin challenge followed by further compound administration every other day until postnatal day 17 to day 21 by hot plate test; type: functional, organism-based
Method in brief: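 Chronic severe pain model: 5% formalin (10 μL sc) or saline injected into each paw in sequence at 1 h intervals, daily P4−P6. Honokiol or corn oil ip before insult each day, then every other day until P21. Latency to jump on a 55 ± 2 °C hot plate, cutoff 30 s. Three readings at least 15 min apart averaged per animal. Blinded, mean ± SEM.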

[10] = test system: Rattus norvegicus; experiment: Antinociceptive activity in formalin-induced Wistar rat pups pain model assessed as improved exploratory behavior at 10 mg/kg, ip administered 1 hr on postnatal day 7 prior to formalin challenge measured on postnatal day 21 by defensive withdrawal test; type: functional, organism-based
Method in brief: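 Defensive withdrawal at P21, during the dark cycle, after the neonatal formalin or saline insult with ip honokiol or corn oil. Habituation to the 50 × 50 × 50 cm open field for 10 min without the chamber. Animals then started in a dark chamber along the wall. Latency measured until all four paws were outside the chamber. Blinded, mean ± SEM.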

[11] = test system: Rattus norvegicus; experiment: Antinociceptive activity in formalin-induced Wistar rat pups pain model assessed as downregulation of c-Fos expression in hippocampus at 10 mg/kg, ip administered on postnatal day 7 measured after 3 days post formalin challenge by immunohistochemical staining assay relative to control; type: functional, organism-based; method in brief: as §1
[12] = test system: Rattus norvegicus; experiment: Antinociceptive activity in Wistar rat pups assessed as paw-licking at 10 mg/kg, ip administered 1 hr on postnatal day 7 prior to formalin challenge measured for 60 secs at 5 mins interval for 60 mins; type: functional, organism-based; method in brief: as §2

## C=CCc1ccc(O)c(-c2ccc(O)c(CC=C)c2)c1 [HONOKIOL]
[1]
  Activity: 4000 mm
[2]
  Activity: Active
[3]
  Activity: Active
[4]
  Time: 30 min
[5]
  Activity: Active
[6]
  Activity: Active
[7]
  Activity: Active
[8]
  Activity: Active
[9]
  Activity: Active
[10]
  Activity: Active
[11]
  Activity: Active
[12]
  Activity: Active
